Experiments:
[1] = biological target: T1, Polyunsaturated fatty acid 5-lipoxygenase (Homo sapiens, UniProt P09917); test: Inhibition of 5-LO in human neutrophils using arachidonic acid as substrate assessed as reduction in 5-LO product formation preincubated for 15 mins followed by substrate addition measured after 10 mins in presence of Ca2+ ionophore A23187 by HPLC analysis
T1 sequence (P09917 whole entry): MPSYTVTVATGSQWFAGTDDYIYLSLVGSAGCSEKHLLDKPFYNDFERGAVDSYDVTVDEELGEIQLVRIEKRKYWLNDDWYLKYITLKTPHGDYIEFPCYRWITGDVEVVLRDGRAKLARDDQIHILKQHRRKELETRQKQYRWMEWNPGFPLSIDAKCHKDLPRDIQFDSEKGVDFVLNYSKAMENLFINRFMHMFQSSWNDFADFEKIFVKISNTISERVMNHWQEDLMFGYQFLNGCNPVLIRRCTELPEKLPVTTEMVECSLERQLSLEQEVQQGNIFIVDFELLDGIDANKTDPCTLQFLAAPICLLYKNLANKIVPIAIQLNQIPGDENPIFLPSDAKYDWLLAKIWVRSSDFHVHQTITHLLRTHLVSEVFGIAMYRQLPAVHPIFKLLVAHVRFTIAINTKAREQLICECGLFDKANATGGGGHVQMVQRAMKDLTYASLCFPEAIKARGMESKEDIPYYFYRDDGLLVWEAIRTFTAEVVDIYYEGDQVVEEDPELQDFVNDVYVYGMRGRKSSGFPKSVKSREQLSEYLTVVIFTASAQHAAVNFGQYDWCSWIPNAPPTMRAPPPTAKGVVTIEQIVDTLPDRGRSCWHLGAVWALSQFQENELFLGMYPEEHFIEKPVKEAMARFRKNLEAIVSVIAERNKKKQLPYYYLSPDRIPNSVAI
Summary of the method: (§1)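 Human neutrophils (5 × 10^6 in 1 ml PBS with 1 mg/ml glucose) pre-incubated 15 min at 37 °C with compound or 0.1% DMSO, then activated with 1 mM CaCl2 and 2.5 µM A23187, with or without 20 µM AA; 5-LO products measured after 10 min. Residual activity at 10 µM; IC50 by nonlinear regression from 4-5 concentrations; mean ± SEM, n=3-4.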

[2] = biological target: T2, Prostaglandin E synthase (Homo sapiens, UniProt O14684); test: Inhibition of mPGES-1 isolated from microsomes of interleukin-1 beta-stimulated human A549 cells using PGH2 as substrate preincubated for 15 mins followed by substrate addition measured after 1 min by RP-HPLC analysis
T2 sequence (O14684 whole entry): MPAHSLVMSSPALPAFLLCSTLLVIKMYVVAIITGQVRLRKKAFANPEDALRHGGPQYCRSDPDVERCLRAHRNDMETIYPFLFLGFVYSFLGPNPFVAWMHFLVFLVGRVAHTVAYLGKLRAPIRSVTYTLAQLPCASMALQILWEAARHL
Summary of the method: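 Microsomes from A549 cells treated with IL-1β (1 ng/ml, 72 h), diluted in 0.1 M potassium phosphate pH 7.4 with 2.5 mM glutathione. Pre-incubated 15 min with compound or DMSO, then 20 µM PGH2 (final) for 1 min at 4 °C. IC50 from 4-5 concentrations.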

[3] = biological target: T3, Polyunsaturated fatty acid 5-lipoxygenase (Homo sapiens) (UniProt P09917); test: Inhibition of recombinant human 5-LO expressed in Escherichia coli BL21 (DE3) using arachidonic acid as substrate assessed as residual activity preincubated for 10 mins followed by CaCl2 and substrate addition measured after 10 mins by RP-HPLC analysis
T3 sequence (whole entry): T1 sequence (P09917 whole entry)
Summary of the method: (§2)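 Human recombinant 5-LO from E. coli BL21(DE3), ATP-agarose semi-purified (0.5 µg/ml), pre-incubated with compound or 0.1% DMSO at 4 °C. It was pre-warmed 30 s at 37 °C, then started with 2 mM CaCl2 plus 20 µM AA. Stopped after 10 min with ice-cold methanol; products by RP-HPLC. Residual activity at 10 µM; IC50 from 4-5 concentrations; n=3-4.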

[4] = biological target: T3, Polyunsaturated fatty acid 5-lipoxygenase (Homo sapiens); test: Inhibition of 5-LO in human neutrophils using arachidonic acid as substrate assessed as residual activity preincubated for 15 mins followed by substrate addition measured after 10 mins in presence of Ca2+ ionophore A23187 by HPLC analysis; summary of the method: as §1
[5] = biological target: T4, Prostaglandin E synthase (Homo sapiens) (UniProt O14684); test: Inhibition of mPGES-1 isolated from microsomes of interleukin-1 beta-stimulated human A549 cells assessed as residual activity at 10 uM using PGH2 as substrate preincubated for 15 mins followed by substrate addition measured after 1 min by RP-HPLC analysis
T4 sequence (whole entry): T2 sequence (O14684 whole entry)

[6] = biological target: T1, Polyunsaturated fatty acid 5-lipoxygenase; test: Inhibition of recombinant human 5-LO expressed in Escherichia coli BL21 (DE3) using arachidonic acid as substrate preincubated for 10 mins followed by CaCl2 and substrate addition measured after 10 mins by RP-HPLC analysis; summary of the method: as §2

| IC50 [1] [µM] | IC50 [2] [µM] | Activity [3] [%] | Activity [4] [%] | Activity [5] [%] | IC50 [6] [µM] | SMILES |
| --- | --- | --- | --- | --- | --- | --- |
| 1 | 5.2 | 65.6 | – | – | – | Cc1ccc(CN(c2ccc(C(=O)O)cc2)S(=O)(=O)c2ccc(-c3ccccc3)cc2)cc1 |
| – | – | 91.4 | 76.9 | 91.6 | – | Cc1ccc(S(=O)(=O)N(CC2CCCCC2)c2ccc(C(=O)O)cc2)cc1 |
| – | – | 92.7 | 104 | 92.5 | – | Cc1ccc(S(=O)(=O)N(Cc2cccs2)c2ccc(C(=O)O)cc2)cc1 |
| – | – | 86.7 | 75.4 | 85.7 | – | Cc1ccc(S(=O)(=O)N(Cc2c(F)cccc2Cl)c2ccc(C(=O)O)cc2)cc1 |
| – | – | 86.1 | 65.2 | 79.9 | – | CCCCCCN(c1ccc(C(=O)O)cc1)S(=O)(=O)c1ccc(C)cc1 |
| – | – | 106 | 98.2 | 90.7 | – | Cc1ccc(S(=O)(=O)N(Cc2ccsc2)c2ccc(C(=O)O)cc2)cc1 |
| – | – | 93.2 | 110 | 95.7 | – | COc1ccc(CN(c2ccc(C(=O)O)cc2)S(=O)(=O)c2ccc(C)cc2)cc1OC |
| 1.1 | 0.3 | – | – | – | 6.4 | O=C(O)c1ccc(N(Cc2ccc3ccccc3c2)S(=O)(=O)c2ccc(-c3ccccc3)cc2)cc1 |
| 4 | – | 115 | – | 52.6 | – | CCCCN(c1ccc(C(=O)O)cc1)S(=O)(=O)c1ccc(-c2ccccc2)cc1 |
| 4.8 | – | 96.7 | – | 52.8 | – | Cc1ccc(S(=O)(=O)N(Cc2ccc3ccccc3c2)c2ccc(C(=O)O)cc2)cc1 |
| 4.4 | 4.7 | 66.4 | – | – | – | O=C(O)c1ccc(N(Cc2cccs2)S(=O)(=O)c2ccc(-c3ccccc3)cc2)cc1 |
| – | – | 81.1 | 75.7 | 91.3 | – | Cc1ccc(S(=O)(=O)N(Cc2ccccc2)c2ccc(C(=O)O)cc2)cc1 |
| – | – | 86.1 | 97.2 | 96.7 | – | O=C(O)c1ccc(N(Cc2cccs2)S(=O)(=O)c2ccc(Cl)cc2)cc1 |
| – | – | 86.7 | 94.6 | 96.5 | – | O=C(O)c1ccc(N(Cc2cccs2)S(=O)(=O)c2ccc(F)cc2)cc1 |
| – | – | 99.1 | 112 | 79.9 | – | CCCCN(c1ccc(C(=O)O)cc1)S(=O)(=O)c1ccc(C)cc1 |
| – | – | 107 | 84.7 | 74.1 | – | Cc1ccc(S(=O)(=O)N(Cc2cccc(Cl)c2)c2ccc(C(=O)O)cc2)cc1 |
| – | – | 100 | 83.2 | 71.2 | – | Cc1ccc(S(=O)(=O)N(Cc2ccc(Cl)cc2)c2ccc(C(=O)O)cc2)cc1 |
| 3.4 | 3.2 | 57.5 | – | – | – | O=C(O)c1ccc(N(CC2CCCCC2)S(=O)(=O)c2ccc(-c3ccccc3)cc2)cc1 |
| 3.5 | 5.3 | 61.4 | – | – | – | Cc1ccc(S(=O)(=O)N(Cc2ccc(Oc3ccccc3)cc2)c2ccc(C(=O)O)cc2)cc1 |
| 0.5 | 6.5 | – | – | – | 6.6 | O=C(O)c1ccc(N(Cc2ccc(OCc3ccccc3)cc2)S(=O)(=O)c2ccc(-c3ccccc3)cc2)cc1 |
| 3.3 | 4 | 96.2 | – | – | – | O=C(O)c1ccc(N(Cc2ccccc2)S(=O)(=O)c2ccc(-c3ccccc3)cc2)cc1 |
| – | – | 97 | 102 | 96.4 | – | Cc1ccc(S(=O)(=O)N(Cc2cccs2)c2ccc(CC(=O)O)cc2)cc1 |
| 0.5 | 5 | – | – | – | 5.2 | CCCCCCCCN(c1ccc(C(=O)O)cc1)S(=O)(=O)c1ccc(-c2ccccc2)cc1 |

| IC50 [1] [µM] | IC50 [2] [µM] | Activity [3] [%] | Activity [4] [%] | Activity [5] [%] | IC50 [6] [µM] | SMILES |
| --- | --- | --- | --- | --- | --- | --- |
| – | – | 93.4 | 96.7 | 82.8 | – | Cc1ccc(CN(c2ccc(C(=O)O)cc2)S(=O)(=O)c2ccc(C)cc2)cc1 |
| – | – | 71.9 | 69.7 | 76.7 | – | O=C(O)c1ccc(N(Cc2cccs2)S(=O)(=O)c2ccc(-c3ccc4ccccc4c3)cc2)cc1 |
| 0.7 | 3.2 | 50.2 | – | – | – | CC(C)(C)c1ccc(CN(c2ccc(C(=O)O)cc2)S(=O)(=O)c2ccc(C(C)(C)C)cc2)cc1 |
| 1.8 | 0.7 | – | – | – | 5.5 | O=C(O)CCc1ccc(N(Cc2ccc3ccccc3c2)S(=O)(=O)c2ccc(-c3ccccc3)cc2)cc1 |
| 8.4 | – | 110 | – | 56.8 | – | O=C(O)c1ccc(N(Cc2ccoc2)S(=O)(=O)c2ccc(-c3ccccc3)cc2)cc1 |
| – | – | 93 | 112 | 94.6 | – | O=C(O)c1ccc(N(Cc2cccs2)S(=O)(=O)c2ccc(C(=O)O)cc2)cc1 |
| 3.4 | 1.1 | – | – | – | 8.7 | O=C(O)Cc1ccc(N(Cc2ccc3ccccc3c2)S(=O)(=O)c2ccc(-c3ccccc3)cc2)cc1 |
| 0.9 | 2.7 | – | – | – | 2.3 | CC(C)(C)C#Cc1ccc(S(=O)(=O)N(Cc2ccc(C(C)(C)C)cc2)c2ccc(C(=O)O)cc2)cc1 |
| 0.3 | 3.8 | – | – | – | 7.2 | O=C(O)c1ccc(N(Cc2cccc(Oc3ccccc3)c2)S(=O)(=O)c2ccc(-c3ccccc3)cc2)cc1 |
| 0.3 | 1.2 | – | – | – | 5.6 | CC(C)(C)c1ccc(CN(c2ccc(C(=O)O)cc2)S(=O)(=O)c2ccc(-c3ccccc3)cc2)cc1 |
| 3.2 | 1.9 | 88.4 | – | – | – | O=C(O)c1ccc(N(Cc2ccc3c(c2)OCO3)S(=O)(=O)c2ccc(-c3ccccc3)cc2)cc1 |
| 1.7 | 2.9 | 78 | – | – | – | O=C(O)c1ccc(N(Cc2ccc3ccccc3c2)C(=O)c2ccc(-c3ccccc3)cc2)cc1 |
| 1.3 | 6.2 | 78.6 | – | – | – | COc1cccc(CN(c2ccc(C(=O)O)cc2)S(=O)(=O)c2ccc(-c3ccccc3)cc2)c1 |
| 1.5 | 1.9 | 105 | – | – | – | CCCCCCN(c1ccc(C(=O)O)cc1)S(=O)(=O)c1ccc(-c2ccccc2)cc1 |
| – | – | 115 | 95.2 | 71.7 | – | Cc1ccc(S(=O)(=O)N(Cc2ccccc2Cl)c2ccc(C(=O)O)cc2)cc1 |
| – | – | 109 | 98.7 | 88.9 | – | O=C(O)c1ccc(N(CC2CCCCC2)S(=O)(=O)c2ccc(F)cc2)cc1 |
| – | 2.7 | 88.9 | 80 | – | – | Cc1ccc(S(=O)(=O)N(Cc2ccccc2)c2ccc(C(=O)NS(=O)(=O)c3ccccc3)cc2)cc1 |
| 5.4 | 2.6 | 72 | – | – | – | O=C(O)c1ccc(N(CC2CCCCC2)S(=O)(=O)c2ccc(Oc3ccccc3)cc2)cc1 |
| 2.4 | 6.3 | 97.6 | – | – | – | Cc1ccc(S(=O)(=O)N(Cc2ccc(Cl)c(Cl)c2)c2ccc(C(=O)O)cc2)cc1 |
| 2.1 | 4.7 | 75 | – | – | – | O=C(O)c1ccc(N(Cc2cnc3ccccc3c2)S(=O)(=O)c2ccc(-c3ccccc3)cc2)cc1 |
| 1.1 | 1.6 | 117 | – | – | – | O=C(O)c1ccc(N(Cc2ccc3c(c2)OCCO3)S(=O)(=O)c2ccc(-c3ccccc3)cc2)cc1 |
| 1 | 0.8 | – | – | – | 6 | O=C(O)c1ccc(N(Cc2cccc(Oc3ccccc3)c2)S(=O)(=O)c2ccc(Oc3ccccc3)cc2)cc1 |
